Consider 10 compounds from ChEMBL document CHEMBL1152744, “Select pyrimidinones inhibit the propagation of the malarial parasite, Plasmodium falciparum” (Bioorg Med Chem, 2009).

Series [1] in a line: Cytotoxicity against human HepG2 cells. The series is classed as cell-based. In outline: (§1)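 GI50 measured in HepG2 hepatocellular carcinoma and WI-38 embryonic diploid lung cells, calculated relative to a DMSO (negative) control.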
Series [2] in a line: Cytotoxicity against human WI38 cells. The series is classed as cell-based, WI-38. Put shortly:
as §1

In series [3] the test system is Plasmodium falciparum. The series is described as follows: Antimalarial activity against chloroquine-resistant Plasmodium falciparum Dd2 infected human erythrocytes after 72 hrs by [3H]hypoxanthine uptake. Type of series: functional, organism-based. Put shortly:
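Asexual blood-stage P. falciparum Dd2 (chloroquine-resistant) in human erythrocytes, exposed to compound for 72 h, with [3H]hypoxanthine added for the last 24 h. Dose-response series were run, and IC50 was calculated by linear regression on the linear portions of plotted uptake values. Chloroquine was included as an internal control.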

Series [4] concerns the target Heat shock 70 kDa protein (Plasmodium falciparum) (UniProt P11144). In words: Inhibition of Plasmodium falciparum Hsp70 ATPase activity assessed as residual enzyme activity at 300 uM relative to control. Put shortly: (§2)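 Steady-state ATPase assay with P. falciparum Hsp70, yeast Ssa1 or human Hsp70. Compound at 300 μM final; activity standardized to an equal volume of DMSO, set to 1. Values are means of 6 independent experiments, ±SD where shown.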

Series [5] deals with Heat shock protein SSA1 (Saccharomyces cerevisiae S288c) (UniProt P10591). In words: Inhibition of Saccharomyces cerevisiae Ssa1 ATPase activity assessed as residual enzyme activity at 300 uM relative to control. Put shortly:
as §2

For series [6], the target named is Heat shock 70 kDa protein 1A (Homo sapiens) (UniProt P0DMV8). In words: Inhibition of human HSPA1A ATPase activity assessed as residual enzyme activity at 300 uM relative to control. Put shortly: as §2
Sequence of Heat shock 70 kDa protein 1A (Homo sapiens) (P0DMV8 2-641 limits assumed): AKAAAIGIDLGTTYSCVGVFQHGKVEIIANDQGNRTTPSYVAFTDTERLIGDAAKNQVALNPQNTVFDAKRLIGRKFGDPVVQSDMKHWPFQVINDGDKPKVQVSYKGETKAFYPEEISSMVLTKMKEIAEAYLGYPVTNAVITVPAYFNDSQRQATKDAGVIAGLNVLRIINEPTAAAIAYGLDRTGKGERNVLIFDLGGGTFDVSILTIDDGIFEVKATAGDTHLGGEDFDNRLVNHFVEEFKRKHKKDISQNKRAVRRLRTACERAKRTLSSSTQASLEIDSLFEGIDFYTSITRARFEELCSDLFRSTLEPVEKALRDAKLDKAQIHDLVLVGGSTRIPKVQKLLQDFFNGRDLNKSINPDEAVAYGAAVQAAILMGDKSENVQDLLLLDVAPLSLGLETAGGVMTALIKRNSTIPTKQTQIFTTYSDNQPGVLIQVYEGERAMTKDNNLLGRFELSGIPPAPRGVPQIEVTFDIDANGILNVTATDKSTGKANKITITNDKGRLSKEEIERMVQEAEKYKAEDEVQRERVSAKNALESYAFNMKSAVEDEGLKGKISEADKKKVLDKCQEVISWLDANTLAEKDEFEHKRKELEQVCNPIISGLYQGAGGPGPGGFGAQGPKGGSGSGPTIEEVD
Series [7] deals with Plasmodium falciparum. In words: Antimalarial activity against chloroquine-resistant Plasmodium falciparum Dd2 infected human erythrocytes at 5 uM after 72 hrs as inhibition of [3H]hypoxanthine uptake. The series is classed as functional. In outline:
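Single-point screen of Dd2 asexual blood stages in human red cells at final concentrations of 1 μM and 5 μM, with 72 h drug exposure and [3H]hypoxanthine pulse over the final 24 h. Read-out was percent inhibition of label uptake. Compounds giving >50% inhibition at 5 μM were re-screened.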

For series [8], the system named is Plasmodium falciparum. The series is described as follows: Effect on Plasmodium falciparum Hsp70 ATPase activity assessed as fold change in Kcat at 100 uM relative to control. Put shortly: (§3)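 Single-turnover ATPase assay measuring kCAT of recombinant P. falciparum Hsp70 (E. coli Rosetta 2, Ni-chelate then Q-Sepharose purified), yeast Ssa1, or human HSPA1A (E. coli-expressed, untagged or His6). Optional J-domain partners: Hlj1 1.1 μM; Ydj1 0.045 μM with Ssa1, 0.9 μM with Pf or human Hsp70. Compound at 100 μM final; activity expressed as a fraction of the DMSO-only reaction under the same conditions, set to 1.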

Series [9] has as its system Plasmodium falciparum. The series is described as follows: Effect on Plasmodium falciparum Hsp70 ATPase activity assessed as fold change in Kcat at 100 uM in presence of J-domain containing yeast HlJ1 co-chaperone relative to control. Put shortly:
as §3

Series [10] addresses Heat shock protein SSA1 (Saccharomyces cerevisiae S288c) (UniProt P10591). The series is described as follows: Effect on Saccharomyces cerevisiae Ssa1 ATPase activity assessed as fold change at 100 uM in Kcat relative to control. Put shortly: as §3
Series [11] has the same target. In words: Effect on Saccharomyces cerevisiae Ssa1 ATPase activity assessed as fold change in Kcat at 100 uM in presence of J-domain containing yeast HlJ1 co-chaperone relative to control. Put shortly: as §3
Series [12] deals with Heat shock 70 kDa protein 1A (Homo sapiens) (UniProt P0DMV8). The series is described as follows: Effect on human HSPA1A ATPase activity assessed as fold change in Kcat at 100 uM relative to control. In outline: as §3
Series [13] shares this target. The series is described as follows: Effect on human HSPA1A ATPase activity assessed as fold change in Kcat at 100 uM in presence of J-domain containing Hdj1 co-chaperone relative to control.
Series [14] concerns the target Heat shock protein SSA1 (Saccharomyces cerevisiae S288c) (UniProt P10591). The series is described as follows: Effect on Saccharomyces cerevisiae Ssa1 ATPase activity assessed as fold change in Kcat at 100 uM in presence of J-domain containing yeast Ydj1 co-chaperone relative to control. Put shortly:
as §3

Series [15] concerns the target Heat shock 70 kDa protein 1A (Homo sapiens) (UniProt P0DMV8). The series is described as follows: Effect on human HSPA1A ATPase activity assessed as fold change in Kcat at 100 uM presence of J-domain containing yeast Ydj1 co-chaperone relative to control. Put shortly:
as §3

Series [16] shares this target. The series is described as follows: Inhibition of human Hsp70 ATPase activity assessed as reduction of rate of ATP hydrolysis. Set-up: scale not given: the % may be the effect or the level left.
In series [17] the target is Heat shock protein SSA1 (Saccharomyces cerevisiae) (UniProt P10591). The series is described as follows: Effect on yeast Hsp70 Ssa1 ATPase activity assessed as fold change in Kcat at 100 uM relative to control.

Sequence of Heat shock protein SSA1 (Saccharomyces cerevisiae S288c) (P10591 whole entry): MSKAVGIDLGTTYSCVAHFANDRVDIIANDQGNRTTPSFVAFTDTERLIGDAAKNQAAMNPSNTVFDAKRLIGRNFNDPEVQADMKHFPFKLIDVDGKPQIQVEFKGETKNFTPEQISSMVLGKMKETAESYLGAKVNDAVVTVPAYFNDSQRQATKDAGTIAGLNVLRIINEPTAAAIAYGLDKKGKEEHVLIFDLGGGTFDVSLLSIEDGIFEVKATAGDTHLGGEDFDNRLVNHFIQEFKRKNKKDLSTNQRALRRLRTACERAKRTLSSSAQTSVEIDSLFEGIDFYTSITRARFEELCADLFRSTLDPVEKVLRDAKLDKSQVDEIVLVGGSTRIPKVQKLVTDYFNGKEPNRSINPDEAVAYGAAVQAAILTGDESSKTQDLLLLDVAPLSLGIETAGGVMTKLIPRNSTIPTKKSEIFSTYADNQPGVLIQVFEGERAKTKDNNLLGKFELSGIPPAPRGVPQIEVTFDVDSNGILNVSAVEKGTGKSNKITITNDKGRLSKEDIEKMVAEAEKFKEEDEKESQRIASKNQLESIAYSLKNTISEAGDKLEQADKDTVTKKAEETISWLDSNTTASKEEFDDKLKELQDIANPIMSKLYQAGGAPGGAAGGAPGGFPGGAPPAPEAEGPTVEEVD
Sequence of Heat shock 70 kDa protein (Plasmodium falciparum) (P11144 whole entry): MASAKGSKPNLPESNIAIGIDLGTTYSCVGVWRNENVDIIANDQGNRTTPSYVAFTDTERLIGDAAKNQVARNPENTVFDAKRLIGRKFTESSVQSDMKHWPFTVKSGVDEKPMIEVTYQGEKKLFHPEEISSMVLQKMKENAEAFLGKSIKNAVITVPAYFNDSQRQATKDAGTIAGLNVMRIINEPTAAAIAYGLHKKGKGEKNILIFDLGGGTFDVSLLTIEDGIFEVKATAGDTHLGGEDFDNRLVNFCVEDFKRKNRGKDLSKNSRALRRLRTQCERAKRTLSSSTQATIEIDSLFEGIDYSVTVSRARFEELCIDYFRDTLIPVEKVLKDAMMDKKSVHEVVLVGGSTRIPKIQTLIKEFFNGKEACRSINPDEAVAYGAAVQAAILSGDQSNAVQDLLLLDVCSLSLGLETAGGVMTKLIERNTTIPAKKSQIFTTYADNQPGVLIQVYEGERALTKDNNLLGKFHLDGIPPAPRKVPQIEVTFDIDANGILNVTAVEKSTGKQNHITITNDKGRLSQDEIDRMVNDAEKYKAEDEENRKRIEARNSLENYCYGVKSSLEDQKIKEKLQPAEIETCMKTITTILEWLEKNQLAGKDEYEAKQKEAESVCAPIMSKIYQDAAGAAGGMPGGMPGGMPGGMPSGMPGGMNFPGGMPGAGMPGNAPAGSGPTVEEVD

For orientation: GI50 means the concentration that inhibits growth by half. `CC(=O)O[C@H]1C(=O)[C@@]2(C)[C@H]([C@H](OC(=O)c3ccccc3)[C@]3(O)C[C@H](OC(=O)[C@H](O)[C@@H](NC(=O)c4ccccc4)c4ccccc4)C(C)=C1C3(C)C)[C@]1(OC(C)=O)CO[C@@H]1C[C@@H]2O` [PACLITAXEL]: the 50% growth inhibitory concentration (GI50) in series [1] was 1 nM; in series [2], 13.7 nM.
As usually defined, the IC50 is the point on the concentration scale where inhibition reaches its midpoint. In general, inhibition refers to the share of the control response that was lost under treatment. On to `CCOC(=O)C1=C(C)N(Cc2ccccc2)C(=O)NC1c1ccccc1OS(=O)(=O)c1ccccc1[N+](=O)[O-]` (configuration not stated), for which, in the series on Plasmodium falciparum [3], the IC50 worked out at 100 nM. Further, the fold change (FC) in [4] came to 0.99; in series [5] it was 1.1; in series [6] it was 0.74; in the series on Plasmodium falciparum [8], 6.5; in the series with Plasmodium falciparum [9] it was 1.4; in series [10], 2.1. The fold change (FC) in series [11] was 1; in series [12] it was 3.6; in series [13] it was 3.5; in series [14] it was -1.3; in [15] it was -1.2; in series [17], 2.1. Also, the 50% growth inhibitory concentration (GI50) in series [1] and in [2] was over 10000 nM throughout. In the series with Plasmodium falciparum [7], the inhibition at 5 µM is over 50%. Besides, in series [16], the Activity amounted to 30%.
Compound `CCCCN1C(=O)NC(c2ccc(OC)cc2)C(C(=O)OCc2ccccc2)=C1C` (configuration not stated) gave an IC50 in the series on Plasmodium falciparum [3] of 200 nM. Moreover, the fold change (FC) in [4] is 0.92; in series [5] it was 0.95; in series [6], 0.8; with Plasmodium falciparum [8], 7.2; with Plasmodium falciparum [9] it was -1.1; in series [10], 2.3. Besides, the fold change (FC) in series [11] is 1; in series [12] it was 4.5; in [13] it was 4.5; in series [14], -1.1; in series [15], 1.1. Further, the GI50 in series [1] and in [2] was over 10000 nM in each case. In the series on Plasmodium falciparum [7], the inhibition at 5 µM was over 50%.
In the series with Plasmodium falciparum [3], `CCCCCCN(C(=O)CCCCCN1C(=O)NC(c2ccc(-c3ccccc3)cc2)C(C(=O)OCc2ccccc2)=C1C)C(C(=O)NCCCC)C1CCCCC1` (configuration not stated) displayed an IC50 of 1100 nM. The fold change (FC) in series [4] was 0.74; in [5] it was 0.97; in [6], 0.95; in the series with Plasmodium falciparum [8], 2.9; in the series with Plasmodium falciparum [9], -1.5; in series [10], -1.7. For the same compound, the fold change (FC) is 1.2 in series [11]; 2.3 in series [12]; 2.8 in [13]; -1.3 in [14]; 1.1 in series [15]; -1.7 in series [17]. The 50% growth inhibitory concentration (GI50) in series [1] and in [2] was over 10000 nM each time. The same compound yielded an inhibition at 5 µM in the series with Plasmodium falciparum [7] of over 50%.
As to `CCOC(=O)C1=C(C)N(CCCC(=O)NCCn2c(-c3ccccc3)cc(C(=O)OC)c2C)C(=O)NC1c1ccc([N+](=O)[O-])cc1` (configuration not stated), the half-maximal inhibitory concentration (IC50) with Plasmodium falciparum [3] worked out at 30 nM. In addition, the fold change (FC) was 1.02 in [4]; 0.89 in [5]; 0.8 in series [6]; 3.7 in the series on Plasmodium falciparum [8]; 1.5 in the series on Plasmodium falciparum [9]; -1.3 in series [10]. For the same compound, the fold change (FC) in series [11] is -1.6; in [12], 2; in [13], 4.3; in series [14], -1.6; in [15] it was -1.2; in series [17] it was -1.3. Further, the 50% growth inhibitory concentration (GI50) in series [1] and in [2] was over 10000 nM throughout. The inhibition at 5 µM in the series on Plasmodium falciparum [7] is over 50%.
With `CC1=C(C(=O)OCc2ccccc2)C(c2ccc([N+](=O)[O-])cc2)NC(=O)N1CCCC(=O)N(CCN1CCOCC1)C(C(=O)NC(C)(C)C)c1ccc(-c2ccccc2)cc1` (configuration not stated), in the series with Plasmodium falciparum [3], the concentration for half-maximal inhibition (IC50) was 800 nM. Moreover, the fold change (FC) in series [4] was 0.72; in [5], 0.75; in series [6], 0.82; in the series with Plasmodium falciparum [8] it was 2.2; in the series on Plasmodium falciparum [9] it was 1.4; in series [10] it was 1.2. The fold change (FC) in series [11] was 1; in series [12], 2; in series [13], 2.9; in series [14], -1.5; in series [15], -1.1; in series [17] it was 1.2. Besides, the concentration for 50% growth inhibition (GI50) in [1] and in series [2] was over 10000 nM in each case. The compound also yielded an inhibition at 5 µM in the series on Plasmodium falciparum [7] of over 50%.
`CCCCNC(=O)C(c1ccc(-c2ccccc2)cc1)N(CCN1CCOCC1)C(=O)CCCCCN1C(=O)NC(c2ccc([N+](=O)[O-])cc2)C(C(=O)OCc2ccccc2)=C1C` (configuration not stated) gave a half-maximal inhibitory concentration (IC50) in the series with Plasmodium falciparum [3] of 200 nM. Also, the fold change (FC) in series [4] is 0.73; in [5] it was 1; in series [6] it was 0.74; with Plasmodium falciparum [8] it was 2.3; in the series with Plasmodium falciparum [9], -1.3; in series [10], -1.6. For the same compound, the fold change (FC) in series [11] is -1.1; in series [12], 1; in series [13] it was 4.7; in [14], -2.6; in [15] it was 1; in series [17] it was -1.6. Moreover, the GI50 in [1] and in series [2] was over 10000 nM in each case. This compound came in with an inhibition at 5 µM in the series on Plasmodium falciparum [7] of over 50%.
In the series with Plasmodium falciparum [3], `COC(=O)c1cc(-c2ccccc2)n(CCNC(=O)CCCCCN2C(=O)NC(c3ccc(-c4ccccc4)cc3)C(C(=O)OCc3ccccc3)=C2C)c1C` (configuration not stated) yielded an IC50 of 50 nM. Further, the fold change (FC) was 1.01 in series [4]; 1.2 in series [5]; 0.72 in series [6]; 2.7 with Plasmodium falciparum [8]; -1.1 in the series with Plasmodium falciparum [9]; 13.3 in [10]. Besides, the fold change (FC) is -6.5 in series [11]; 3.5 in [12]; 5.3 in [13]; -1.7 in [14]; 1.5 in series [15]. For the same compound, the GI50 in series [1] and in [2] was over 10000 nM throughout. In addition, the inhibition at 5 µM with Plasmodium falciparum [7] was over 50%. In [16], the Activity was determined as 30%.
In turn, `COC(=O)C1=C(Cc2ccccc2)NC(=O)NC1c1ccc2ccccc2c1` (configuration not stated) returned an IC50 in the series with Plasmodium falciparum [3] of 300 nM. Moreover, the fold change (FC) in series [4] is 1; in series [5], 1.2; in series [6], 0.7; in the series with Plasmodium falciparum [8], 1.4; in the series on Plasmodium falciparum [9], -1.2; in series [10] it was 2. The fold change (FC) was -1.2 in [11]; 1.3 in series [12]; 2.5 in series [13]; -1.3 in series [14]; -1.2 in series [15]; 2 in series [17]. Moreover, the GI50 in [1] and in series [2] was over 10000 nM throughout. Further, the inhibition at 5 µM in the series with Plasmodium falciparum [7] is over 50%. In addition, the Activity in series [16] worked out at 30%.
As to `CCOC(=O)C1=C(C)N(CCCCCC(=O)O)C(=O)NC1c1cccc([N+](=O)[O-])c1` (configuration not stated), it took 1600 nM to reach half-maximal inhibition in the series with Plasmodium falciparum [3] (IC50). Further, the fold change (FC) in [4] was 1.01; in series [5] it was 0.93; in series [6] it was 0.85; in the series on Plasmodium falciparum [8], 1.8; with Plasmodium falciparum [9] it was -1.1; in series [10], 1.3. Further, the fold change (FC) in series [11] was 1; in series [12], 1.4; in series [13] it was 1.1; in series [14] it was 1.1; in [15], -1.3; in series [17] it was 1.3. The GI50 in series [1] and in series [2] was over 10000 nM throughout. Further, the inhibition at 5 µM in the series with Plasmodium falciparum [7] is over 50%.
